Source: ChEMBL document CHEMBL1144620, “Synthesis and biodistribution of new radiolabeled high-affinity choline transporter inhibitors [11C]hemicholinium-3 and [18F]hemicholinium-3” (Bioorg Med Chem Lett, 2007)

Assays:
[1] = Biodistribution in skeletal Muscle of 9L-glioma bearing rat at 1 to 3 mCi, iv after 20 mins; format: ADME, organism-based, Muscle tissue; details: in vivo
Outline: (§1)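 9L-glioma rats (200–300 g) given 1–3 mCi of [¹¹C]- or [¹⁸F]-labelled tracer iv by tail vein while consciously restrained. At 5 or 20 min they were decapitated under halothane anaesthesia. Tissues were excised and weighed, and decay-corrected radioactivity was counted by gamma counter. Values are %ID/g, averaged over three rats per time point.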

[2] = Biodistribution in L-Atrium of 9L-glioma bearing rat at 1 to 3 mCi, iv after 20 mins; format: ADME, organism-based, Left cardiac atrium; details: in vivo; outline: as §1
[3] = Ratio of biodistribution in tumor to muscle of 9L-glioma bearing rat at 1 to 3 mCi, iv after 20 mins; format: ADME, organism-based; details: in vivo
Kidney [4] = test: Biodistribution in kidney of 9L-glioma bearing rat at 1 to 3 mCi, iv after 5 mins; format: ADME, organism-based; details: in vivo; outline: as §1
Brain [5] = test: Biodistribution in brain of 9L-glioma bearing rat at 1 to 3 mCi, iv after 5 mins; format: ADME, organism-based; details: in vivo; outline: as §1
Lung [6] = test: Biodistribution in lung of 9L-glioma bearing rat at 1 to 3 mCi, iv after 5 mins; format: ADME, organism-based; details: in vivo; outline: as §1
Blood [7] = test: Biodistribution in blood of 9L-glioma bearing rat at 1 to 3 mCi, iv after 20 mins; format: ADME, organism-based; details: in vivo; outline: as §1
Kidney [8] = test: Biodistribution in kidney of 9L-glioma bearing rat at 1 to 3 mCi, iv after 20 mins; format: ADME, organism-based; details: in vivo; outline: as §1
Plasma [9] = test: Biodistribution in plasma of 9L-glioma bearing rat at 1 to 3 mCi, iv after 5 mins; format: ADME, organism-based; details: in vivo; outline: as §1
Solar plexus [10] = test: Biodistribution in solar plexus of 9L-glioma bearing rat at 1 to 3 mCi, iv after 20 mins; format: ADME, organism-based; details: in vivo; outline: as §1
Septum [11] = test: Biodistribution in septum of 9L-glioma bearing rat at 1 to 3 mCi, iv after 20 mins; format: ADME, organism-based; details: in vivo; outline: as §1
Liver [12] = test: Biodistribution in liver of 9L-glioma bearing rat at 1 to 3 mCi, iv after 20 mins; format: ADME, organism-based; details: in vivo; outline: as §1
[13] = Ratio of biodistribution in tumor to muscle of 9L-glioma bearing rat at 1 to 3 mCi, iv after 5 mins; format: ADME, organism-based; details: in vivo
[14] = Biodistribution in R-Atrium of 9L-glioma bearing rat at 1 to 3 mCi, iv after 5 mins; format: ADME, organism-based, Right cardiac atrium; details: in vivo; outline: as §1
Lung [15] = test: Biodistribution in lung of 9L-glioma bearing rat at 1 to 3 mCi, iv after 20 mins; format: ADME, organism-based; details: in vivo; outline: as §1
Brain [16] = test: Biodistribution in brain of 9L-glioma bearing rat at 1 to 3 mCi, iv after 20 mins; format: ADME, organism-based; details: in vivo; outline: as §1
[17] = Biodistribution in urine of 9L-glioma bearing rat at 1 to 3 mCi, iv after 20 mins; format: ADME, organism-based; details: in vivo
Outline: (§2)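 In 9L-glioma rats injected iv (tail vein, conscious restraint) with 1–3 mCi of radiotracer, urine was drawn by syringe from the bladder at 5 or 20 min. Animals were killed by decapitation under halothane. Decay-corrected radioactivity was gamma-counted and expressed as percent of injected dose (%ID), averaged over three rats.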

Liver [18] = test: Biodistribution in liver of 9L-glioma bearing rat at 1 to 3 mCi, iv after 5 mins; format: ADME, organism-based; details: in vivo; outline: as §1
Blood [19] = test: Biodistribution in blood of 9L-glioma bearing rat at 1 to 3 mCi, iv after 5 mins; format: ADME, organism-based; details: in vivo; outline: as §1
[20] = Biodistribution in R-ventricle of 9L-glioma bearing rat at 1 to 3 mCi, iv after 5 mins; format: ADME, organism-based, Heart right ventricle; details: in vivo; outline: as §1
9L [21] = test: Biodistribution in tumor of 9L-glioma bearing rat at 1 to 3 mCi, iv after 5 mins; format: ADME, organism-based; details: in vivo; outline: as §1
[22] = Biodistribution in urine of 9L-glioma bearing rat at 1 to 3 mCi, iv after 5 mins; format: ADME, organism-based; details: in vivo; outline: as §2
[23] = Biodistribution in skeletal muscle of 9L-glioma bearing rat at 1 to 3 mCi, iv after 5 mins; format: ADME, organism-based, Muscle tissue; details: in vivo; outline: as §1
[24] = Ratio of biodistribution in tumor to blood in 9L-glioma bearing rat at 1 to 3 mCi, iv after 5 mins; format: ADME, organism-based; details: tumor and blood (tumor-to-blood ratio)
[25] = Biodistribution in A-V-node of 9L-glioma bearing rat at 1 to 3 mCi, iv after 20 mins; format: ADME, organism-based; details: in vivo; outline: as §1
[26] = Biodistribution in R-Atrium of 9L-glioma bearing rat at 1 to 3 mCi, iv after 20 mins; format: ADME, organism-based, Right cardiac atrium; details: in vivo; outline: as §1
9L [27] = test: Biodistribution in tumor of 9L-glioma bearing rat at 1 to 3 mCi, iv after 20 mins; format: ADME, organism-based; details: in vivo; outline: as §1
Solar plexus [28] = test: Biodistribution in solar plexus of 9L-glioma bearing rat at 1 to 3 mCi, iv after 5 mins; format: ADME, organism-based; details: in vivo; outline: as §1
Septum [29] = test: Biodistribution in septum of 9L-glioma bearing rat at 1 to 3mCi, iv after 5 mins; format: ADME, organism-based; details: in vivo; outline: as §1
Plasma [30] = test: Biodistribution in plasma of 9L-glioma bearing rat at 1 to 3 mCi, iv after 20 mins; format: ADME, organism-based; details: in vivo; outline: as §1
[31] = Biodistribution in R-ventricle of 9L-glioma bearing rat at 1 to 3 mCi, iv after 20 mins; format: ADME, organism-based, Heart right ventricle; details: in vivo; outline: as §1
[32] = Biodistribution in L-ventricle of 9L-glioma bearing rat at 1 to 3mCi, iv after 5 mins; format: ADME, organism-based, Heart left ventricle; details: in vivo; outline: as §1
[33] = Biodistribution in L-Atrium of 9L-glioma bearing rat at 1 to 3 mCi, iv after 5 mins; format: ADME, organism-based; details: in vivo; outline: as §1
[34] = Biodistribution in A-V-node of 9L-glioma bearing rat at 1 to 3 mCi, iv after 5 mins; format: ADME, organism-based; details: in vivo; outline: as §1
[35] = Ratio of biodistribution in tumor to blood of 9L-glioma bearing rat at 1 to 3 mCi, iv after 20 mins; format: ADME, organism-based; details: tumour
[36] = Biodistribution in L-ventricle of 9L-glioma bearing rat at 1 to 3 mCi, iv after 20 mins; format: ADME, organism-based, Heart left ventricle; details: in vivo; outline: as §1

SMILES: C[N+]1(C)CCOC(O)(c2ccc(-c3ccc(C4(O)C[N+](C)([11CH3])CCO4)cc3)cc2)C1.O=S(=O)([O-])C(F)(F)F.[I-] (stereo unspecified)
- Drug uptake [1]: 0.159 % ID/g
- Drug uptake [2]: 0.457 % ID/g
- Ratio [3]: 3.094
- Drug uptake (Kidney [4]): 7.64 % ID/g
- Drug uptake (Brain [5]): 0.06 % ID/g
- Drug uptake (Lung [6]): 1.081 % ID/g
- Drug uptake (Blood [7]): 0.749 % ID/g
- Drug uptake (Kidney [8]): 3.656 % ID/g
- Drug uptake (Plasma [9]): 3.648 % ID/g
- Drug uptake (Solar plexus [10]): 2.057 % ID/g
- Drug uptake (Septum [11]): 0.223 % ID/g
- Drug uptake (Liver [12]): 1.239 % ID/g
- Ratio [13]: 3.199
- Drug uptake [14]: 0.963 % ID/g
- Drug uptake (Lung [15]): 0.59 % ID/g
- Drug uptake (Brain [16]): 0.035 % ID/g
- Drug uptake [17]: 25 % dose
- Drug uptake (Liver [18]): 0.848 % ID/g
- Drug uptake (Blood [19]): 1.383 % ID/g
- Drug uptake [20]: 0.401 % ID/g
- Drug uptake (9L [21]): 0.649 % ID/g
- Drug uptake [22]: 6.38 % dose
- Drug uptake [23]: 0.207 % ID/g
- Kp at 5 min [24]: 0.466
- Drug uptake [25]: 0.478 % ID/g
- Drug uptake [26]: 0.398 % ID/g
- Drug uptake (9L [27]): 0.457 % ID/g
- Drug uptake (Solar plexus [28]): 0.522 % ID/g
- Drug uptake (Septum [29]): 0.381 % ID/g
- Drug uptake (Plasma [30]): 1.453 % ID/g
- Drug uptake [31]: 0.234 % ID/g
- Drug uptake [32]: 0.415 % ID/g
- Drug uptake [33]: 1.026 % ID/g
- Drug uptake [34]: 1.074 % ID/g
- Ratio [35]: 0.622
- Drug uptake [36]: 0.244 % ID/g
